Among the data in ChEMBL document CHEMBL1671826, “Effect of Inhibiting Histone Deacetylase with Short-Chain Carboxylic Acids and Their Hydroxamic Acid Analogs on Vertebrate Development and Neuronal Chromatin” (ACS Med Chem Lett, 2011) are IC50 and inhibition values, retold here.

Activity calls are given as the source filed them. The calls are words filed in the database; no cut-off is given here. A value given as a limit tells only on which side of the number the result lay.

A word on the IC50: it is the midpoint of a concentration-inhibition curve.

The target of one assay is T1, Histone deacetylase 8 (Homo sapiens, UniProt Q9BY41).
T1 sequence (Q9BY41 whole entry): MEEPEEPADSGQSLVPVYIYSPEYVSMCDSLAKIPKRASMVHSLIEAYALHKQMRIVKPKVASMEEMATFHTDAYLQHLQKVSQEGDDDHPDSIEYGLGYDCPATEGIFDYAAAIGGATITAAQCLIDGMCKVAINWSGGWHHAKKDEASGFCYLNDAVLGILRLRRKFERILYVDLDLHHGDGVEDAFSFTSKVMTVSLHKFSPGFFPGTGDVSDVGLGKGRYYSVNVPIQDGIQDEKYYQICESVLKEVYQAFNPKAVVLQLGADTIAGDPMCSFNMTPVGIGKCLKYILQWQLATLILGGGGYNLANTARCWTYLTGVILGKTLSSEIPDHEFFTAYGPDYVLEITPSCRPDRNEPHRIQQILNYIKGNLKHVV
Nature of the assay: Inhibition of human recombinant HDAC8. The method, boiled down:
(§1)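 Recombinant HDAC isoforms incubated with acetyl-lysine tripeptide–AMC substrate (mimics histone H4 K12), or trifluoroacetyl-lysine-AMC for class IIa enzymes, each substrate at its Km; trypsin cleavage of deacetylated product releases fluorescent AMC. IC50 from two experiments in duplicate, mean ± SD.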

The target in a further assay is Histone deacetylase 4 (Homo sapiens, UniProt P56524). Nature of the assay: Inhibition of human recombinant HDAC4. The method, boiled down: as §1
The target in a further assay is Histone deacetylase 5 (Homo sapiens, UniProt Q9UQL6). Nature of the assay: Inhibition of human recombinant HDAC5. The method, boiled down: as §1
Assay [1] has as its target T2, Protein deacetylase HDAC6 (Homo sapiens) (UniProt Q9UBN7).
T2 sequence (whole entry): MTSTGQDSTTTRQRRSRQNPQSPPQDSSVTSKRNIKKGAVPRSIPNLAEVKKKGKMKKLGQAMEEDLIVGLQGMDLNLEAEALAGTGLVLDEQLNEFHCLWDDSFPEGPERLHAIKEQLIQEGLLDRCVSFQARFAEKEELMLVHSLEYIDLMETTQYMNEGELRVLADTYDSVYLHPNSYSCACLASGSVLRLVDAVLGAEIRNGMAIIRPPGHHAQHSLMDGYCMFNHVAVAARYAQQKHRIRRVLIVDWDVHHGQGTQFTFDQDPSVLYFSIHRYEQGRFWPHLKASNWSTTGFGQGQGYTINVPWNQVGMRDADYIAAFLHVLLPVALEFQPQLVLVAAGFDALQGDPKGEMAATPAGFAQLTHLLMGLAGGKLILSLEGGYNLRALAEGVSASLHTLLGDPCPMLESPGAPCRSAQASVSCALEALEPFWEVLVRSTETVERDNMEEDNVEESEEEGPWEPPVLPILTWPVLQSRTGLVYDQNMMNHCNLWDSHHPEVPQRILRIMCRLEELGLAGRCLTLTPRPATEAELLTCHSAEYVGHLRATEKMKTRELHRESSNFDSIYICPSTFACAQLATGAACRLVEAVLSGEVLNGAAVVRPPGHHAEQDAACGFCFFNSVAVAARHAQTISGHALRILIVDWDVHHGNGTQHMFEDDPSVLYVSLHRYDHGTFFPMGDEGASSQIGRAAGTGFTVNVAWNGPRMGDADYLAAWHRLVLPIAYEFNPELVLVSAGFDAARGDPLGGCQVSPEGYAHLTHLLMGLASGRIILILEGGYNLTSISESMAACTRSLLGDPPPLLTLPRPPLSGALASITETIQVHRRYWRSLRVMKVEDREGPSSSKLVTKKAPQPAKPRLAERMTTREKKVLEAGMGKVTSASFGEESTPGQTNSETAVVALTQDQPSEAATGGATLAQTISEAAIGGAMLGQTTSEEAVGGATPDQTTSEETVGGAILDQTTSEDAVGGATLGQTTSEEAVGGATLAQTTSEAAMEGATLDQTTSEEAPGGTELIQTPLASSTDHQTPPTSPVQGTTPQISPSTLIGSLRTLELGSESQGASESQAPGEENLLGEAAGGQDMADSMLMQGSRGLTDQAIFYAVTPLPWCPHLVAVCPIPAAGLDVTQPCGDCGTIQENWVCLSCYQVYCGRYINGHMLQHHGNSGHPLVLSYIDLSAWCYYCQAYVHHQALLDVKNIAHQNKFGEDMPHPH
Nature of the assay: Inhibition of HDAC6 in human HeLa cells assessed as acetylation of tubulin after 24 hrs by immunofluorescence assay. The class given is cell-based. The method in brief:
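HeLa cells treated 24 h at the indicated doses; tubulin acetylation quantified by immunofluorescence.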

For assay [2], the target named is T3, Protein deacetylase HDAC6 (Mus musculus) (UniProt Q9Z2V5).
T3 sequence (whole entry): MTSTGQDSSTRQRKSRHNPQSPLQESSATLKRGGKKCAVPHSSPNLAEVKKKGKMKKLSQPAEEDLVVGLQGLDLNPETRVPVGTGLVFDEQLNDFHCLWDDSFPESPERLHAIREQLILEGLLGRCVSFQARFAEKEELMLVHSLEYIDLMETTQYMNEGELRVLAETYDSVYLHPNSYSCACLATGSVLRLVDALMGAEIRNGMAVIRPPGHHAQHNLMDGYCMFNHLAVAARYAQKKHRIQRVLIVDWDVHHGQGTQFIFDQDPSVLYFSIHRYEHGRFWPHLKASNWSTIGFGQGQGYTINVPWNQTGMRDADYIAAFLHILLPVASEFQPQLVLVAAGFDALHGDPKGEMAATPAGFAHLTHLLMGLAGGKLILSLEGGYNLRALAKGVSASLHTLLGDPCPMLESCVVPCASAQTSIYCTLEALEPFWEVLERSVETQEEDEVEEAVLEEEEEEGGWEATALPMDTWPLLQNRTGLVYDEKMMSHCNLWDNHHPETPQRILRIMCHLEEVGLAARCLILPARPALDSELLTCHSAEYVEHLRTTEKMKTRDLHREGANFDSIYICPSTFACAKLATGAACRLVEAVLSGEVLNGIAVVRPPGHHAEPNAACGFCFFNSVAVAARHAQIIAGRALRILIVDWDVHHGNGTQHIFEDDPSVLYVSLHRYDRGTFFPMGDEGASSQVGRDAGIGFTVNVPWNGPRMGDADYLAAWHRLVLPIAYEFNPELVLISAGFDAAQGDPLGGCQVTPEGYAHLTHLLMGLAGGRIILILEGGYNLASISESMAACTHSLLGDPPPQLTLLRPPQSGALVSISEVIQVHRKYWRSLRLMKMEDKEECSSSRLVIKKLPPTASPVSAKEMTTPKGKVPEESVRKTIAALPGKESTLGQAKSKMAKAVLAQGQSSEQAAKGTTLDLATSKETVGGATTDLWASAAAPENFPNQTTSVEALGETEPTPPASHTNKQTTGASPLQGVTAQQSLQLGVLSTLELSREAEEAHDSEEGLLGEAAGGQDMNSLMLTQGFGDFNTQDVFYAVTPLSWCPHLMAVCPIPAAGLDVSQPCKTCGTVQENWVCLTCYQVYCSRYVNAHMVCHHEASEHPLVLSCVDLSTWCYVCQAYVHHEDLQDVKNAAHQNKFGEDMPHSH
Kind of assay: Inhibition of HDAC6 in mouse primary forebrain neurons assessed as acetylation of tubulin at 92.5 uM after 24 hrs by immunofluorescence assay. The method in brief:
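Primary mouse forebrain cultures treated 24 h at a single concentration; tubulin acetylation measured by immunofluorescence.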

Sequence of Histone deacetylase 5 (Q9UQL6 whole entry): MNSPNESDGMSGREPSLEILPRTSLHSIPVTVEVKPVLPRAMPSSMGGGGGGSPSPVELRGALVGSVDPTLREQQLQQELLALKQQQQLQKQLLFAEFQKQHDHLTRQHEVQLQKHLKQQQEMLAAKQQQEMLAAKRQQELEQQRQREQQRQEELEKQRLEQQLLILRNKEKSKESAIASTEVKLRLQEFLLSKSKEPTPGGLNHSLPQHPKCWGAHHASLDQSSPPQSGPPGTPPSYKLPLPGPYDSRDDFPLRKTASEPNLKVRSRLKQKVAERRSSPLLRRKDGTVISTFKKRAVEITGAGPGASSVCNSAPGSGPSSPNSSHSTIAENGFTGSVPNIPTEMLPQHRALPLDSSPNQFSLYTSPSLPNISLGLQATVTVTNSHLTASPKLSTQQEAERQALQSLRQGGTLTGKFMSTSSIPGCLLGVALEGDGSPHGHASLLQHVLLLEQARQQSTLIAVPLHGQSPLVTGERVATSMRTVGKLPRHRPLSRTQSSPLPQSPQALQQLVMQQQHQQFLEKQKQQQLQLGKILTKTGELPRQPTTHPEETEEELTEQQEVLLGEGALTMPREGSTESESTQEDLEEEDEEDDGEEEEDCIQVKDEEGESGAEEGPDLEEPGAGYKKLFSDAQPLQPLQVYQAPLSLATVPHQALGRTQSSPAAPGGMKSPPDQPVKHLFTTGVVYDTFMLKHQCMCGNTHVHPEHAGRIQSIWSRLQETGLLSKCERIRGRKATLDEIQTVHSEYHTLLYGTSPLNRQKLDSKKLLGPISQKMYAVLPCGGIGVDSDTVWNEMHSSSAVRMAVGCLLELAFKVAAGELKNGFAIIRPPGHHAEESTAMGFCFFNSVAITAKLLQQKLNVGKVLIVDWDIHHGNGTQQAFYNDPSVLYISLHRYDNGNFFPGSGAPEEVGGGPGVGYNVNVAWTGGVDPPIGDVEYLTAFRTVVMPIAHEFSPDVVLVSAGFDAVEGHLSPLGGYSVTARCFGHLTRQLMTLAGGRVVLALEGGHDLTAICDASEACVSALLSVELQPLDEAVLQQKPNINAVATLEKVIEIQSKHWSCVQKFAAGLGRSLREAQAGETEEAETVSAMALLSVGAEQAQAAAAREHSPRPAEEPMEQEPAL
Sequence of Histone deacetylase 4 (P56524 whole entry): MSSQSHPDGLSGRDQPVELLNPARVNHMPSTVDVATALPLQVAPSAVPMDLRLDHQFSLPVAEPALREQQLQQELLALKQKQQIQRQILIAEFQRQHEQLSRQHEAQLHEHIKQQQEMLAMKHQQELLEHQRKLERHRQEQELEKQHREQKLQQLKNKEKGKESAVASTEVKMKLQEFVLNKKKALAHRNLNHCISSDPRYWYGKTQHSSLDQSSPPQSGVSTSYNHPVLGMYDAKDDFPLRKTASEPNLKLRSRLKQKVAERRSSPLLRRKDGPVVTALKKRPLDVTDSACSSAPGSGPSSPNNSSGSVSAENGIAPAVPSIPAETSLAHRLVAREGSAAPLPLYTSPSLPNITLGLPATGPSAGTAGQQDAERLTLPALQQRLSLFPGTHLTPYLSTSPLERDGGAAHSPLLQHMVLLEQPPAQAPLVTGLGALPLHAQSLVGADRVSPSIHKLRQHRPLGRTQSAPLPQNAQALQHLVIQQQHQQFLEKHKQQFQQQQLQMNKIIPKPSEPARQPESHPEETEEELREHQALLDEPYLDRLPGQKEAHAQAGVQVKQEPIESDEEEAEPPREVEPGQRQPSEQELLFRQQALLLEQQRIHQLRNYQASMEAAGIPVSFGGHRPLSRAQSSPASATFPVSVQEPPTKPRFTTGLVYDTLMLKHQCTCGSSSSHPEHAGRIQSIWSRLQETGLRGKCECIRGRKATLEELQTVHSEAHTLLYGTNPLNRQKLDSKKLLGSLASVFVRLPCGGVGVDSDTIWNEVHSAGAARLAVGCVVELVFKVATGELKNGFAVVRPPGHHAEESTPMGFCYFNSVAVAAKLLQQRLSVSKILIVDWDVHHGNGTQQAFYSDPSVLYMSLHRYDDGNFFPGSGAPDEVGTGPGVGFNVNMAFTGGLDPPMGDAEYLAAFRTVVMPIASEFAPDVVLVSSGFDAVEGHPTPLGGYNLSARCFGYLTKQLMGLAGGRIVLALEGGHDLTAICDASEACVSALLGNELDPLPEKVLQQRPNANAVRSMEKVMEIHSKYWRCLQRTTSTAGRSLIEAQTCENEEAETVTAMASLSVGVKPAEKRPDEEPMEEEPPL

As to `O=C(O)CCCc1ccccc1`, the concentration for half-maximal inhibition (IC50) is 93 µM at Histone deacetylase 8, > 2000 µM on Histone deacetylase 4 and > 2000 µM at Histone deacetylase 5. In addition, the inhibition result in assay [1] was “inactive”. Further, in assay [2], the inhibition entry is “Active”.

Take `CCCC(CCC)C(=O)NO` [VALPROPYLHYDROXAMIC ACID]: the concentration for half-maximal inhibition (IC50) worked out at 39 µM at Histone deacetylase 8, 170 µM at Histone deacetylase 4 and 37 µM on Histone deacetylase 5. In addition, the inhibition result in assay [1] and in assay [2] was “Active” throughout.
